Assay results reported in ChEMBL document CHEMBL2413015, “Synthesis, evaluation and molecular dynamics study of some new 4-aminopyridine semicarbazones as an antiamnesic and cognition enhancing agents” (Bioorg Med Chem, 2013).

How the values were obtained:
[1] = tested on: Rattus norvegicus; assay: Toxicity in albino rat assessed as mortality upto 100 mg/kg after 30 mins to 48 hrs; format: organism-based; set-up: dose 100 mg/kg; conditions: in vivo
How it was run: (§1)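 Acute toxicity followed OECD guidelines. Nulliparous, non-pregnant female albino rats (120–150 g) were fasted overnight with water ad libitum. Graded oral doses up to 100 mg/kg were given in 0.3% carboxymethyl cellulose. Rats were observed continuously for 30 min, at 2 h and up to 48 h for behavioural or autonomic changes, tremors, convulsions, salivation, diarrhoea, sleep, lacrimation, cardiovascular signs, feeding and mortality.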

[2] = tested on: Rattus norvegicus; assay: Toxicity in albino rat assessed as change in normal behavioral response upto 100 mg/kg after 30 mins to 48 hrs; format: organism-based; set-up: dose 100 mg/kg; conditions: in vivo; how it was run: as §1
[3] = tested on: Rattus norvegicus; assay: Cognitive enhancing effect in po dosed Wistar rat assessed as reversal of learning impairment measured as transfer latency administered for 8 days by elevated plus maze test; format: functional, organism-based
How it was run: (§2)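 Oral dosing at 5 or 10 mg/kg for 8 days, suspended in 0.3% carboxymethyl cellulose; vehicle-treated controls. Transfer latency on elevated plus maze measured on first and second days of exposure (treatment days 7 and 8). Mean ± SEM, n = 6, one-way ANOVA versus vehicle control.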

[4] = tested on: Rattus norvegicus; assay: Cognitive enhancing effect in Wistar rat assessed as reversal of learning impairment measured as transfer latency at 10 mg/kg, po for 8 days measured on second day of test by elevated plus maze test (reference value: 66.824 +/- 0.47 seconds); format: functional; how it was run: as §2
[5] = tested on: Rattus norvegicus; assay: Cognitive enhancing effect in Wistar rat assessed as reversal of learning impairment measured as transfer latency at 5 mg/kg, po for 8 days measured on second day of test by elevated plus maze test (reference value: 66.824 +/- 0.47 seconds); format: functional; how it was run: as §2
[6] = tested on: Rattus norvegicus; assay: Cognitive enhancing effect in Wistar rat assessed as reversal of learning impairment measured as transfer latency at 10 mg/kg, po for 8 days measured on first day of test by elevated plus maze test (reference value: 70.846 +/- 0.76 seconds); format: functional; how it was run: as §2
[7] = tested on: Rattus norvegicus; assay: Cognitive enhancing effect in Wistar rat assessed as reversal of learning impairment measured as transfer latency at 5 mg/kg, po for 8 days measured on first day of test by elevated plus maze test (reference value: 70.846 +/- 0.76 seconds); format: functional; how it was run: as §2
[8] = tested on: Rattus norvegicus; assay: Activity at AChE in Charles Foster rat hypothalamus assessed as substrate hydrolyzed per mg of protein at 10 mg/kg, po for 8 days by Ellman's method (reference value: 40.50 +/- 0.76 mol/min); format: functional
[9] = tested on: Rattus norvegicus; assay: Activity at AChE in Charles Foster rat hypothalamus assessed as substrate hydrolyzed per mg of protein at 5 mg/kg, po for 8 days by Ellman's method (reference value: 40.50 +/- 0.76 mol/min); format: functional
[10] = tested on: Rattus norvegicus; assay: Activity at AChE in Charles Foster rat hippocampus assessed as substrate hydrolyzed per mg of protein at 10 mg/kg, po for 8 days by Ellman's method (reference value: 47.50 +/- 0.84 mol/min); format: functional
[11] = tested on: Rattus norvegicus; assay: Activity at AChE in Charles Foster rat hippocampus assessed as substrate hydrolyzed per mg of protein at 5 mg/kg, po for 8 days by Ellman's method (reference value: 47.50 +/- 0.84 mol/min); format: functional
[12] = tested on: Rattus norvegicus; assay: Activity at AChE in Charles Foster rat prefrontal cortex assessed as substrate hydrolyzed per mg of protein at 10 mg/kg, po for 8 days by Ellman's method (reference value: 45.83 +/- 0.94 mol/min); format: functional
[13] = tested on: Rattus norvegicus; assay: Activity at AChE in Charles Foster rat prefrontal cortex assessed as substrate hydrolyzed per mg of protein at 5 mg/kg, po for 8 days by Ellman's method (reference value: 45.83 +/- 0.94 mol/min); format: functional
[14] = tested on: Rattus norvegicus; assay: Cognitive enhancing effect in Charles Foster rat assessed as reversal of scopolamine-induced amnesia measured as transfer latency at 10 mg/kg, po for 8 days administered 1 hr prior to scopolamine-challenge on day 7 measured on day 8 by elevated plus maze test (reference value: 62.17 +/- 0.47 seconds); format: functional
[15] = tested on: Rattus norvegicus; assay: Cognitive enhancing effect in Charles Foster rat assessed as reversal of scopolamine-induced amnesia measured as transfer latency at 5 mg/kg, po for 8 days administered 1 hr prior to scopolamine-challenge on day 7 measured on day 8 by elevated plus maze test (reference value: 62.17 +/- 0.47 seconds); format: functional
[16] = tested on: Rattus norvegicus; assay: Cognitive enhancing effect in Charles Foster rat assessed as reversal of scopolamine-induced amnesia measured as transfer latency at 10 mg/kg, po for 8 days administered 1 hr prior to scopolamine-challenge on day 7 measured on same day by elevated plus maze test (reference value: 67.83 +/- 0.94 seconds); format: functional
[17] = tested on: Rattus norvegicus; assay: Cognitive enhancing effect in Charles Foster rat assessed as reversal of scopolamine-induced amnesia measured as transfer latency at 5 mg/kg, po for 8 days administered 1 hr prior to scopolamine-challenge on day 7 measured on same day by elevated plus maze test (reference value: 67.83 +/- 0.94 seconds); format: functional
[18] = biological target: T1, Cholinesterase (Homo sapiens, UniProt P06276); assay: Competitive inhibition of human serum BChE using butyrylthiocholine iodide as substrate by Lineweaver-Burk plot analysis
T1 sequence (P06276 whole entry): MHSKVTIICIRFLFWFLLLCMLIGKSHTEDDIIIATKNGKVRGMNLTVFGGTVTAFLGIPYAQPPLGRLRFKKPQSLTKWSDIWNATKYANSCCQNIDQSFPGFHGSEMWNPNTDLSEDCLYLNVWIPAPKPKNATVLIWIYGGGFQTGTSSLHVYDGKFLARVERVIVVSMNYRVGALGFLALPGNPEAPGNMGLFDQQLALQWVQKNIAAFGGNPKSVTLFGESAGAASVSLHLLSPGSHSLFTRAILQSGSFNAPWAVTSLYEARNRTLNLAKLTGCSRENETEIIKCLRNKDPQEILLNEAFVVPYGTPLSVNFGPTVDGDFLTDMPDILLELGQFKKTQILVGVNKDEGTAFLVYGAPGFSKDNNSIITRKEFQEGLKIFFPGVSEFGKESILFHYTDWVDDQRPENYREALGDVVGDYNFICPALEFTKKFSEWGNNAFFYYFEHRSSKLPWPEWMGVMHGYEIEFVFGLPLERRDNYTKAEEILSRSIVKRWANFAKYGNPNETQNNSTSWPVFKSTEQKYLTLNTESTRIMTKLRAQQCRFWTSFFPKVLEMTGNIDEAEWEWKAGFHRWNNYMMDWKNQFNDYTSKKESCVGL
How it was run: (§3)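 Ellman assay in phosphate buffer pH 8 with a fixed amount of cholinesterase. Thiocholine substrate was varied from below to above, but near, Km, with or without inhibitor. Inhibition type was assigned from Lineweaver–Burk plots.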

[19] = biological target: T2, Acetylcholinesterase (Electrophorus electricus, UniProt O42275); assay: Competitive inhibition of electric eel AChE using acetylthiocholine iodide as substrate by Lineweaver-Burk plot analysis; how it was run: as §3
T2 sequence (O42275 whole entry): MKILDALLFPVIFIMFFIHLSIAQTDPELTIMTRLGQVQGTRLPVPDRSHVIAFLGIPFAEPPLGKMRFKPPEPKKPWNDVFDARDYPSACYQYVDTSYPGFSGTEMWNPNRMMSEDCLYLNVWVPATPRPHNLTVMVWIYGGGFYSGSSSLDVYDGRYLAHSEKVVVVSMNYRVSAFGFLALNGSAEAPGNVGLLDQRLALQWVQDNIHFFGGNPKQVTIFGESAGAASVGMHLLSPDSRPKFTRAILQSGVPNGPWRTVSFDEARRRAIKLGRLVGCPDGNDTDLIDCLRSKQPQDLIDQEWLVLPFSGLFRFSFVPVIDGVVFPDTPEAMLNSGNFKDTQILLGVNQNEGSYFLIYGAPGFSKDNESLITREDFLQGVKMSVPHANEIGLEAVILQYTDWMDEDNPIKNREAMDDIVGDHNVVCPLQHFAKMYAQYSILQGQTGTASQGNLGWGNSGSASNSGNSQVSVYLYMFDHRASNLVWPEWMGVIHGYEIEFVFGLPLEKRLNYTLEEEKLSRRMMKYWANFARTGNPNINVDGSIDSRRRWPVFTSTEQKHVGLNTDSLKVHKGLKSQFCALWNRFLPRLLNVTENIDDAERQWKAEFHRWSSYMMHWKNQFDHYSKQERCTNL

[20] = Selectivity ratio of IC50 for human serum BChE to IC50 for electric eel AChE
How it was run: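 Ratio of IC50 (BChE) to IC50 (AChE). Both came from Ellman assays at 0.1 M phosphate pH 8.0 and 0.02 unit/mL enzyme: AChE (stock in phosphate buffer) with acetylthiocholine, human serum BChE (stock in 0.1% gelatine) with butyrylthiocholine.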

[21] = biological target: T1, Cholinesterase; assay: Inhibition of human serum BChE using butyrylthiocholine iodide as substrate preincubated for 20 mins prior to substrate addition by Ellman's method
How it was run: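 Human serum BChE was dissolved in 0.1% gelatine. The final mix held 0.1 M phosphate pH 8.0, DTNB, 0.02 unit/mL enzyme and butyrylthiocholine iodide. Five inhibitor concentrations spanning 20–80% inhibition were preincubated with enzyme for 20 min at 37 °C, then substrate was added. Rate was read at 412 nm over 5 min against an enzyme-free blank. Each point was run in triplicate, and IC50 was read graphically from log concentration–% inhibition curves.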

[22] = biological target: T2, Acetylcholinesterase; assay: Inhibition of electric eel AChE using acetylthiocholine iodide as substrate preincubated for 20 mins prior to substrate addition by Ellman's method

SMILES	Activity [1]	Activity [2]	Activity [3]	Time [4] [s]	Time [5] [s]	Time [6] [s]	Time [7] [s]	Activity [8] [mol/min]	Activity [9] [mol/min]	Activity [10] [mol/min]	Activity [11] [mol/min]	Activity [12] [mol/min]	Activity [13] [mol/min]	Time [14] [s]	Time [15] [s]	Time [16] [s]	Time [17] [s]	Ki [18] [µM]	IC50 [21] [µM]	IC50 ([22]; read-out: IC50) [µM]	also measured
O=C(N/N=C/c1ccccc1)Nc1ccncc1	Non-toxic	Non-toxic	Dose-dependent effect	51	53.33	58.33	59.17	35.83	36.5	41	42.33	40.5	42.03	66.17	69.33	70.33	74.17	685	845	82.3	Ki [19]: 88.6 µM; Ratio IC50 [20]: 10.3
COc1ccc(/C=N/NC(=O)Nc2ccncc2)cc1OC	Non-toxic	Non-toxic	Dose-dependent effect	40.5	44.5	49.33	52.17	33.17	35.33	35.83	38.17	35.17	36.87	57.17	62.17	64.83	67.17	283	426	12.7	Ki [19]: 10.3 µM; Ratio IC50 [20]: 33.6
COc1ccc(/C=N/NC(=O)Nc2ccncc2)cc1	Non-toxic	Non-toxic	Dose-dependent effect	48.67	50.5	56.33	56.17	36.83	35.17	37.5	40.33	37.83	39.5	63.33	65.83	67.83	70.17	624	786	48.3	Ki [19]: 35.5 µM; Ratio IC50 [20]: 16.3; IC50 ([22]; read-out: pIC50 (converted)): 49 µM
COc1cc2c(cc1OC)C(=O)C(CC1CCN(Cc3ccccc3)CC1)C2 (stereo not given) [DONEPEZIL]	–	–	Dose-dependent effect	37.67	39.1	43.17	45.14	26.82	28.54	30.86	32.38	28.24	31.25	53.86	55.42	61.25	64.2	–	–	–	–
NNC(=O)Nc1ccncc1	Non-toxic	Non-toxic	Dose-dependent effect	59.33	60.5	64	65	37.17	37.47	43.67	44.5	42.17	42.33	69.83	71.83	75.5	78	–	> 1000	211	–
NC(=O)Nc1ccncc1	Non-toxic	Non-toxic	Dose-dependent effect	60.17	61.25	65.12	66.2	37.33	37.5	44.17	44.5	42.5	43	73	75	77.83	80.83	–	> 1000	274	–
